The record followed here is ChEMBL document CHEMBL3804758, “Click-based synthesis and antitubercular evaluation of novel dibenzo[b,d]thiophene-1,2,3-triazoles with piperidine, piperazine, morpholine and thiomorpholine appendages” (Bioorg Med Chem Lett, 2016).

Converted amounts (≈) assume the structure as drawn.

Usually MIC stands for the smallest concentration in the dilution series that meets the test's criterion for growth inhibition.

For the assay, the system named is Mycobacterium tuberculosis. The assay can be described thus: Antimycobacterial activity against Mycobacterium tuberculosis H37Rv ATCC 27294 after 28 days by agar dilution technique. The format is functional. The note with it: H37Rv ATCC 27294, 672 h. In short, it runs like this:
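Agar dilution in Middlebrook 7H11 with OADC supplement. Two-fold serial dilutions from 50.0 down to 0.4 µg/mL were incorporated into the agar. Inoculum of H37Rv came from fresh 7H11/OADC slants, suspended in saline diluted to […]. 5 μL was spotted per tube, incubated at 37 °C and read after 28 days. MIC was the lowest concentration giving complete growth inhibition, done in triplicate.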
The compound `CC(C)(C)c1ccc(-c2cn(C(CN3CCSCC3)c3ccc4sc5ccccc5c4c3)nn2)cc1` (stereo not drawn) returned an MIC of 6.25 µg/mL (≈ 12.2 µM). `CCCCc1cn(C(CN2CCOCC2)c2ccc3sc4ccccc4c3c2)nn1` (stereo not drawn): 50 µg/mL (≈ 119 µM) was the least that counted as inhibitory (MIC).

The compound `Cc1ccc(-c2cn(C(CN3CCSCC3)c3ccc4sc5ccccc5c4c3)nn2)cc1` (stereo not drawn) gave an MIC of 12.5 µg/mL (≈ 26.6 µM). In the case of `Fc1ccc(-c2cn(C(CN3CCOCC3)c3ccc4sc5ccccc5c4c3)nn2)c(Cl)c1` (stereo not drawn) it was 25 µg/mL (≈ 50.7 µM).

Regarding `O=[N+]([O-])c1ccc(-c2cn(C(CN3CCSCC3)c3ccc4sc5ccccc5c4c3)nn2)cc1` (stereo not drawn), the MIC amounted to 25 µg/mL (≈ 49.8 µM).

As to `c1ccc(-c2cn(C(CN3CCSCC3)c3ccc4sc5ccccc5c4c3)nn2)cc1` (stereo not drawn), the MIC turned out to be 50 µg/mL (≈ 109 µM). In the case of `CC(C)(C)c1ccc(-c2cn(C(CN3CCCCC3)c3ccc4sc5ccccc5c4c3)nn2)cc1` (stereo not drawn) it was 3.12 µg/mL (≈ 6.31 µM); in that of `CC(C)(C)c1ccc(-c2cn(C(CN3CCOCC3)c3ccc4sc5ccccc5c4c3)nn2)cc1` (stereo not drawn), 6.25 µg/mL (≈ 12.6 µM). In the case of `OCCN1CCN(CC(c2ccc3sc4ccccc4c3c2)n2cc(-c3ccccc3)nn2)CC1` (stereo not drawn), the lowest concentration to inhibit growth (MIC) was 12.5 µg/mL (≈ 25.8 µM). Compound `CC(C)(C)c1ccc(-c2cn(C(CN3CCNCC3)c3ccc4sc5ccccc5c4c3)nn2)cc1` (stereo not drawn) registered an MIC of 6.25 µg/mL (≈ 12.6 µM).

Consider `CCCCc1cn(C(CN2CCN(CCO)CC2)c2ccc3sc4ccccc4c3c2)nn1` (stereo not drawn), for which the MIC was found to be 6.25 µg/mL (≈ 13.5 µM). `Cc1ccc(-c2cn(C(CN3CCNCC3)c3ccc4sc5ccccc5c4c3)nn2)cc1` (stereo not drawn) came in with an MIC of 6.25 µg/mL (≈ 13.8 µM).

As to `Fc1ccc(-c2cn(C(CN3CCCCC3)c3ccc4sc5ccccc5c4c3)nn2)c(Cl)c1` (stereo not drawn), the MIC came out at 50 µg/mL (≈ 102 µM). For `CCCCc1cn(C(CN2CCCCC2)c2ccc3sc4ccccc4c3c2)nn1` (stereo not drawn), the MIC came to 0.78 µg/mL (≈ 1.86 µM). Take `CC(C)(C)c1ccc(-c2cn(C(CN3CCN(CCO)CC3)c3ccc4sc5ccccc5c4c3)nn2)cc1` (stereo not drawn): the MIC was 25 µg/mL (≈ 46.3 µM).

In turn, `O=[N+]([O-])c1ccc(-c2cn(C(CN3CCOCC3)c3ccc4sc5ccccc5c4c3)nn2)cc1` (stereo not drawn) came in with an MIC of 50 µg/mL (≈ 103 µM). In turn, `CC[C@@H](CO)NCCN[C@@H](CC)CO` [ETHAMBUTOL] came in with an MIC of 3.13 µg/mL (≈ 15.3 µM).

Compound `O=[N+]([O-])c1ccc(-c2cn(C(CN3CCN(CCO)CC3)c3ccc4sc5ccccc5c4c3)nn2)cc1` (stereo not drawn) showed an MIC of 12.5 µg/mL (≈ 23.6 µM). Regarding `Fc1ccc(-c2cn(C(CN3CCNCC3)c3ccc4sc5ccccc5c4c3)nn2)c(Cl)c1` (stereo not drawn), the lowest concentration to inhibit growth (MIC) was 1.56 µg/mL (≈ 3.17 µM).

As for `Fc1ccc(-c2cn(C(CN3CCSCC3)c3ccc4sc5ccccc5c4c3)nn2)c(Cl)c1` (stereo not drawn), it took 12.5 µg/mL (≈ 24.6 µM) to inhibit growth (MIC). Take `OCCN1CCN(CC(c2ccc3sc4ccccc4c3c2)n2cc(-c3ccc(F)cc3Cl)nn2)CC1` (stereo not drawn): the MIC is 12.5 µg/mL (≈ 23.3 µM). In turn, `c1ccc(-c2cn(C(CN3CCCCC3)c3ccc4sc5ccccc5c4c3)nn2)cc1` (stereo not drawn) came in with an MIC of 0.78 µg/mL (≈ 1.78 µM). `O=[N+]([O-])c1ccc(-c2cn(C(CN3CCNCC3)c3ccc4sc5ccccc5c4c3)nn2)cc1` (stereo not drawn) came in with an MIC of 3.12 µg/mL (≈ 6.44 µM). `Cc1ccc(-c2cn(C(CN3CCCCC3)c3ccc4sc5ccccc5c4c3)nn2)cc1` (stereo not drawn) yielded an MIC of 50 µg/mL (≈ 110 µM). Compound `c1ccc(-c2cn(C(CN3CCNCC3)c3ccc4sc5ccccc5c4c3)nn2)cc1` (stereo not drawn) had a minimal inhibitory concentration (MIC) of 12.5 µg/mL (≈ 28.4 µM). Next, `c1ccc(-c2cn(C(CN3CCOCC3)c3ccc4sc5ccccc5c4c3)nn2)cc1` (stereo not drawn): 50 µg/mL (≈ 113 µM). With `CCCCc1cn(C(CN2CCNCC2)c2ccc3sc4ccccc4c3c2)nn1` (stereo not drawn), the MIC stood at 12.5 µg/mL (≈ 29.8 µM). With `NNC(=O)c1ccncc1` [ISONIAZID], the lowest concentration to inhibit growth (MIC) was 0.1 µg/mL (≈ 0.729 µM). As to `CCCCc1cn(C(CN2CCSCC2)c2ccc3sc4ccccc4c3c2)nn1` (stereo not drawn), the MIC is 25 µg/mL (≈ 57.3 µM). Regarding `Cc1ccc(-c2cn(C(CN3CCN(CCO)CC3)c3ccc4sc5ccccc5c4c3)nn2)cc1` (stereo not drawn), inhibition of growth (MIC) required 50 µg/mL (≈ 100 µM). On to `Cc1ccc(-c2cn(C(CN3CCOCC3)c3ccc4sc5ccccc5c4c3)nn2)cc1` (stereo not drawn), for which the MIC was determined as 25 µg/mL (≈ 55 µM). Turning to `O=[N+]([O-])c1ccc(-c2cn(C(CN3CCCCC3)c3ccc4sc5ccccc5c4c3)nn2)cc1` (stereo not drawn), the MIC was 50 µg/mL (≈ 103 µM). `NC(=O)c1cnccn1` [PYRAZINAMIDE] gave a minimum inhibitory concentration (MIC) of 50 µg/mL (≈ 406 µM).
